# Most compounds without a hit are left out; they make up all but 4% or so of the library.
# Hsp70 act = transcriptional activators of Hsp70. 200,000 compounds, 0.04% hits. AID 1203. activation, % at 10 µM. HeLa Hsp70 promoter luciferase reporter, luminescence; scaled: vehicle 0, proteasome-inhibitor control 100%;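 active = activation above the mean across all tested compounds plus 3 SD, cutoff set per campaign, cut at about 5.5% in these data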
# CHOP inhibitor = CHOP inhibition in unfolded protein response; CHO-K1 CHOP-promoter luciferase, tunicamycin-induced, 15-18 h; inhibition, % at 10 µM; 220,000 compounds, 3.8% hits; AID 2732;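 active = compounds that reduced the stress-induced luciferase reporter signal by more than about 70% of percent inhibition, limit read from the data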
# Mdm2 ligase inh = blocks human Mdm2 ubiquitin ligase activity; Q00987; cell-based MDM2 ubiquitination luciferase reporter, 2 h; 0 = plate control, 100 = twice control, blank-subtracted; signal enhancement, % at 5 µM; 210,000 compounds, 0.11% hits; AID 1230;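 active = signal enhancement of 30% or more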;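 note: luminescence tracks abundance of the self-degrading MDM2-luciferase fusion protein; higher signal means inhibition of MDM2 E3 ligase activity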
#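 Timing – 2 h compound exposure at 37 °C · Assay system – mammalian cells stably expressing self-ubiquitinating, self-degrading MDM2 E3–luciferase fusion · Amount – 2000 cells seeded into each well · Measure – % luminescence enhancement versus blank-corrected plate control mean · Measured by – SteadyLite luminescence, 15 min reagent step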
# S1P3 antagonist = blocks the human S1P3 receptor | inhibition, % at 4.98 µM | AID 485 | 170,000 compounds, 0.27% hits | CHO S1P3 NFAT-BLA reporter, FRET fluorescence, antagonist mode | Q99500;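 active = inhibition above the plate cutoff, the mean inhibition of test wells on that plate plus 3 SD, cut at about 28% in these data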;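 note: cells challenged with S1P at its EC80 of 0.8 µM; blue over green emission ratio from cleaved BLA substrate after 4 h stimulation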
# Target sequence (Q99500 whole entry, looked up): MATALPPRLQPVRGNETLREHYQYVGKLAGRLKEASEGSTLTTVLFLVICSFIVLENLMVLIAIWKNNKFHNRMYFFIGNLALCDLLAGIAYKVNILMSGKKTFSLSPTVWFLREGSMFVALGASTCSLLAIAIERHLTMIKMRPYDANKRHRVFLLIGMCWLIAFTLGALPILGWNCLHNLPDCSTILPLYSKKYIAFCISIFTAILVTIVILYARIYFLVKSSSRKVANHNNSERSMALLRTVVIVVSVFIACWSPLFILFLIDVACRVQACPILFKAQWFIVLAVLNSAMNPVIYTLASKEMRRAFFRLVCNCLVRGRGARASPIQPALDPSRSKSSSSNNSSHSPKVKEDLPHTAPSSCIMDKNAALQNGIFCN
# CHOP inh conf = confirmation of CHOP induction inhibitors; shares compounds with CHOP inhibitor; CHO-CHOP promoter luciferase reporter, tunicamycin-induced, luminescence; inhibition, % at 10 µM; 2,100 compounds, 45% hits; AID 504437;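 active = mean of three repeat readings of reporter signal inhibition above a set limit, cut at about 70% in these data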
# A number is an active result; n = inactive; x = no result given.
SMILES,Hsp70 act,CHOP inhibitor,Mdm2 ligase inh,S1P3 antagonist,CHOP inh conf
COc1ccccc1/C=N/NC(=O)CC(=O)NC1CCCCC1,n,n,n,n,x
CCOC(=O)c1cccc(NC(=O)CCn2cccc2)c1,n,n,n,n,x
CCOC(=O)c1ccc(NC(=O)c2nc[nH]c2C(=O)N[C@@H](C)C(=O)OC(C)(C)C)cc1,x,97.5,n,x,103.8
Cc1c(OCc2ccccc2)c(=O)ccn1Cc1ccc(Cl)cc1,n,105,n,x,n
CC(C)C(=O)NNC(=O)CC(=O)Nc1ccccc1C(=O)O,x,n,n,n,x
C/C(CCc1ccccc1)=N/NC(=O)C(=O)NCc1ccccc1,n,n,n,n,x
CCOC(=O)C1=c2s/c(=C\c3ccncc3)c(=O)n2C(N)=C(C(=O)OC)C1c1ccncc1 (configuration not stated),n,n,n,n,x
Nc1nc2c(nc(Br)n2C2OC3COP(=O)(O)O[C@@H]3C2O)c(=O)[nH]1 (some centres not stated),x,n,x,x,x
Cc1ccc2[nH]c(O)c(N=NC(=O)CCc3ccccc3)c2c1Br,n,107,n,n,83
CC(=O)N(C)c1ccc(C(O)(C(F)(F)F)C(F)(F)F)cc1,n,n,n,n,x
Cn1ncc(N=Cc2ccccc2)c1C(=O)Nc1cccc(Cl)c1,n,n,n,x,x
CC1CCC(NC(=O)c2ccc(CNc3c(NC4CCCCC4)c(=O)c3=O)cc2)CC1 (configuration not stated),n,n,x,n,x
CCc1nc(N2CCCCC2C)c2oc3ccccc3c2n1 (configuration not stated),n,n,n,n,x
O=C(Nc1nc2ccc(SC(F)F)cc2s1)c1ccc(NS(=O)(=O)c2ccc(F)c(F)c2)cc1,n,105.8,n,n,n
COc1ccc(Oc2nc(-c3cccnc3)nc3ccccc23)cc1,x,n,n,n,x
COc1ccc2cc(C3CC(c4ccco4)=NN3C(=O)CCC(=O)O)c(Cl)nc2c1 (configuration not stated),n,n,n,n,x
COc1ccc(/C=c2/sc3n(c2=O)NC2(c4ccccc4)N(C)C(=O)N(C)C2(c2ccccc2)N=3)cc1 (configuration not stated),n,n,n,x,x
CC(=O)Nc1ccc(NC2=Nc3ccccc3N3C2=Nc2c(c(C)nn2-c2ccccc2)C3c2ccccc2)cc1 (configuration not stated),n,106,n,x,119
Cc1c(NC(=O)c2cccnc2C(=O)O)cccc1C(=O)O,n,n,n,n,x
Cc1ccc(C(=O)N2C(=S)C(c3ccc(F)cc3)=NC23CCN(C)CC3)cc1,n,97.6,n,n,n
CCOc1ccc(C(=O)C(CCC(CN(C)C)C(=O)c2ccc(OCC)cc2)CN(C)C)cc1 (configuration not stated),n,106,n,n,76
Cc1cc(NC(=O)CSc2nc3cc4c(cc3c(=O)n2CCc2ccccc2)OCO4)no1,n,99,n,x,101
COC(=O)c1ccccc1NC1=C/C(=N\S(=O)(=O)c2cccs2)c2ccccc2C1=O,n,106.7,n,x,109.2
N#C/C(=C/c1ccc(N2CCCCC2)o1)c1cccc(F)c1,n,103,n,x,n
CCOc1ccc2nc(NC3=NC(c4ccc(OC)cc4)CC(=O)N3)nc(C)c2c1 (configuration not stated),n,106.1,n,x,n
SMILES,Hsp70 act,CHOP inhibitor,Mdm2 ligase inh,S1P3 antagonist,CHOP inh conf
Cc1ccc2nc(NC(=O)CCn3c(=O)sc4ccccc43)sc2c1,n,97.5,n,x,n
Cc1ccc(-c2nc(NC(=O)c3ccc(S(=O)(=O)N(CCC#N)CCC#N)cc3)sc2-c2ccccc2)cc1,n,n,n,n,x
CCOc1ccc(N(CC(=O)Nc2c(C)cccc2C)S(=O)(=O)c2c(C)[nH]c(=O)[nH]c2=O)cc1,x,n,n,n,x
CCCCn1c(N2CCC(Cc3ccccc3)CC2)nc2c1c(=O)[nH]c(=O)n2C,n,97,n,n,103
CC1=NOC(=O)/C1=C/c1ccc(-c2ccc(Cl)cc2)o1,n,108.6,x,x,n
COc1ccc(N=CC2=C(O)c3ccccc3C2=O)c(OC)c1,n,100.3,n,x,132.7
CCC(C)NC(=O)c1ccccc1NS(=O)(=O)c1ccc(OC)c(OC)c1 (configuration not stated),n,n,n,n,x
O=C(c1ccccc1F)N1CCN(c2cnn(-c3cccc(Cl)c3)c(=O)c2Cl)CC1,n,n,n,n,x
COc1ccc(C2=NN(C(=O)c3ccco3)C(c3cc4ccccc4nc3Cl)C2)cc1 (configuration not stated),x,103.0,x,n,71.1
CCc1nnc(NC(=O)c2ccc(S(=O)(=O)N3CCN(Cc4ccccc4)CC3)cc2)s1,n,97,n,x,n
Cc1cc(C)cc(Oc2nc(-c3ccccc3)cc(C)c2S(C)(=O)=O)c1,n,n,n,x,x
N#Cc1nccnc1S(=O)(=O)c1cccs1,x,107,n,n,105
COc1ccc(Oc2c(-c3ccc(O)cc3O)n[nH]c2C)cc1,n,n,n,n,x
O=C1N/C(=N/O)S/C1=C\c1ccccc1-n1cccn1,n,n,n,n,x
Cc1cc(C)c(Cn2c(=O)n(CCCC(=O)NCc3ccco3)c(=O)c3ccccc32)c(C)c1,n,x,x,n,x
COc1ccc(-c2n[nH]c(C)c2-c2cnn(-c3ccccc3)c2)c(O)c1C,n,98.6,n,x,n
COc1ccc(OCc2cccc(C(=O)Nn3cc([N+](=O)[O-])cn3)c2)cc1,n,98.0,n,x,123.0
Cc1nn(Cc2ccc(Cl)cc2)c(C)c1NC(=O)c1cc(-c2ccc3c(c2)OCO3)on1,n,102,n,n,n
Cc1ccc2c(c1)c1c(n2CC(O)Cn2c(C)nc3ccccc32)CCCC1 (configuration not stated),n,98,n,x,82
CCN(CC)C(=O)Cn1cc(S(=O)(=O)CC(=O)NCCc2ccc(OC)c(OC)c2)c2ccccc21,n,n,n,n,x
COc1ccc(CC(=O)Nc2cccc(-c3nnc(-c4cccc(C)c4)o3)c2)cc1OC,n,x,n,84.7,113.1
Cn1c(-c2cccc(OCc3ccccc3)c2)nc2c1c(=O)[nH]c(=O)n2Cc1ccccc1,n,106,n,x,79
Cc1ccc(C(c2nnnn2CC2CCCO2)N2CCN(c3cccc(C)c3C)CC2)cc1 (configuration not stated),n,n,n,n,x
CC(=O)N1N=C(c2cccs2)CC1c1cc2cc(C)ccc2nc1Cl (configuration not stated),x,105.6,x,n,n
O=C1c2ccccc2C(=O)N1n1cccc1,n,n,n,n,x
SMILES,Hsp70 act,CHOP inhibitor,Mdm2 ligase inh,S1P3 antagonist,CHOP inh conf
O=C1C=CC(=O)N1CCCCCCN1C(=O)C=CC1=O,n,107,n,n,116
CCN(C(=O)c1ccco1)c1nnc(-c2ccc(OC)cc2)s1,n,n,x,x,x
CCOc1ccc2nc(NCCNC(=O)Nc3cccc(C)c3)c(C#N)cc2c1,n,103,n,n,n
CCCNC(=O)COC(=O)c1ccccc1C(=O)c1ccc(Cl)c([N+](=O)[O-])c1,n,102,n,n,n
CCC1CCCCN1S(=O)(=O)c1ccc(C(=O)Nc2nnc(-c3ccccc3Cl)o2)cc1 (configuration not stated),n,107,n,n,102
C/C(=N/NC(=O)CNC(=O)C1COc2ccccc2O1)c1cccc(O)c1 (configuration not stated),n,n,n,n,x

# From PubChem
